Entries after “also recorded” stand apart in the source; their conditions may differ.
How the values were obtained:
[1] = cited from earlier work
[2] = ref [17], [18]; cited from earlier work
[3] = vs native BSA, ref [21]–[23]; cited from earlier work
Solute properties = format: physicochemical; conditions: known charge of the trivalent peptide
[4] = Calculated diffusion times and temperature effect
[5] = Net charge estimated by fitting Donnan equilibrium theory to uptake data; format: physicochemical, bovine; conditions: average of individual explants, mean ± SD, n = 68
Method in brief: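 Bovine cartilage disks (3-mm, L1/L2) equilibrated 48 h at 4°C in PBS with 0.1% BSA, 0.01% NaN₃ and protease inhibitors containing ¹²⁵I-labelled peptide. Disk and bath counted by gamma counter. Uptake ratio: tissue concentration per water weight over bath concentration. sGAG measured by DMMB after proteinase-K digestion. Z is the exponent of a power-law relating peptide uptake to Na⁺ partitioning calculated from each specimen's GAG density.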

[6] = Equilibrium uptake / competitive binding in adult bovine cartilage; conditions: labeled vs unlabeled Pf-pep
[7] = intra-articular injection, ref [47]; cited from earlier work

Q: With `CN(C)c1ccc2c(-c3ccccc3C(=O)[O-])c3ccc(N(C)C)cc3[o+]c2c1` [tetramethylrhodamine] as the molecule, how does the “effect of static compression on diffusivity” value ([1]; TMR, ref [49], [50]) read?
A: The value was “reduced the diffusivities”.

Q: With insulin-like growth factor-1 [IGF-1] as the molecule, how does the “binding to IGFBPs in cartilage ECM” value [2] read?
A: Its value is “binds to specific IGF binding proteins (IGFBPs)”.

Q: Which “uptake and retention in murine cartilage” value [3] does the source give for “cationized bovine serum albumin (BSA): cationized bovine serum albumin” here?
A: The value was “increased uptake and prolonged retention via binding within murine cartilage compared to native BSA”.

Q: With Arg-Tyr-Lys-Arg-Thr [Pf-pep] as the molecule, how does the known net charge (Solute properties) read?
A: The known net charge was “+3”.

Q: And the “characteristic time lag L^2/6D” value ([4]; L = 1 mm, D ~1×10^−6 cm^2/s)?
A: Its value is ~ 27 min.

Q: And the “factor of increase of diffusion coefficient at 37°C” value ([4]; Stokes-Einstein relation, from room temperature to 37°C)?
A: Its value is ~ 1.4.

Q: What about the “diffusion time constant δ^2/(π^2D)” value ([4]; δ = 400 μm, D ~1×10^−6 cm^2/s) of the same molecule?
A: The value was ~ 2.7 min.

Q: And the “average net charge Z” value [5]?
A: The value was “+3.07 ± 0.74”.

Q: What about the “binding to sites within cartilage” value [6] of the same molecule?
A: Its value is “negligible binding; also recorded: little or no binding of Pf-pep to sites within the tissue; also recorded: did not show measurable binding to the negatively charged GAG chains in cartilage”.

Q: With `O=C(O)c1ccccc1O` [salicylate] as the molecule, how does the “clearance time from synovial fluid” value [7] read?
A: Its value is 1 to 5 h.

Q: For `OC[C@H]1OC(O)[C@H](O)[C@@H](O)[C@@H]1O` (stereo partly drawn) [glucose], which “variation of diffusivity with tissue depth” value ([1]; ref [42]) is on record?
A: Its value is “did not vary significantly with tissue depth”.

Q: Which “clearance time from synovial fluid” value [7] does the source give for `O=C(O)Cc1ccccc1Nc1c(Cl)cccc1Cl` [diclofenac] here?
A: The value was 1 to 5 h.
